From ChEMBL document CHEMBL1131241, “Cyclic HIV protease inhibitors: design and synthesis of orally bioavailable, pyrazole P2/P2' cyclic ureas with improved potency” (J Med Chem, 1998)

Tests used:
MT2 [1] = test: Cytotoxicity was determined by 50% reduction in the number of viable MT2 cells with HIV-1RF; assay type: functional; conditions: Homo sapiens, read-out: TC50 (the source's name)
How it was run: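 TC50 taken as concentration giving 50% fewer viable cells, with viability read by tetrazolium dye metabolism.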

[2] = biological target: Human immunodeficiency virus type 1 protease (Human immunodeficiency virus 1, UniProt Q72874); test: Inhibition of HIV protease, measured by assaying the cleavage of a fluorescent peptide substrate using HPLC
MT2 [3] = test: Concentration which reduced the concentration of HIV viral RNA by 90% from the level measured in an untreated infected culture; assay type: functional; conditions: Homo sapiens
How it was run: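 MT-2 cells infected with HIV-1 RF. Uninfected cells preincubated 30 min with serial dilutions of compound in culture medium, then virus added; cultured 3 days at 37 °C, 5% CO₂. Lysed cells assayed for HIV RNA by microtiter plate hybridization. IC90 = concentration lowering viral RNA 90% versus untreated infected culture.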

[4] = Bioavailability as maximal plasma concentration in rats after 10 mg/kg oral dose; assay type: ADME, organism-based; parameters: dose 10 mg/kg, route oral; conditions: rat
[5] = Bioavailability as maximal plasma concentration in dogs after 2.5 mg/kg oral dose; assay type: ADME, organism-based, Canis lupus familiaris; parameters: dose 2.5 mg/kg, route oral; conditions: dog

Compound	CC50 (MT2 [1]) [nM]	Ki [2] [nM]	IC90 (MT2 [3]) [nM]	Cmax [4] [nM]	Cmax [5] [nM]
CC(=O)c1cccc(CN2C(=O)N(Cc3cccc(C(C)=O)c3)[C@H](Cc3ccccc3)[C@H](O)[C@@H](O)[C@H]2Cc2ccccc2)c1	20000	0.06	39	500	
O=C1N(Cc2cccc(-c3c[nH]cn3)c2)[C@H](Cc2ccccc2)[C@H](O)[C@@H](O)[C@@H](Cc2ccccc2)N1Cc1cccc(-c2c[nH]cn2)c1	8800	0.19	84	< 42	
CCC(=O)c1cccc(CN2C(=O)N(Cc3cccc(C(=O)CC)c3)[C@H](Cc3ccccc3)[C@H](O)[C@@H](O)[C@H]2Cc2ccccc2)c1	> 80000	0.21	142		
O=C1N[C@H](Cc2ccccc2)[C@H](O)[C@@H](O)[C@@H](Cc2ccccc2)N1Cc1cccc(-c2cc[nH]n2)c1	21000	0.26	67	780	
O=C1N(Cc2cccc(C(=O)C(F)(F)F)c2)[C@H](Cc2ccccc2)[C@H](O)[C@@H](O)[C@@H](Cc2ccccc2)N1Cc1cccc(C(=O)C(F)(F)F)c1	5400	0.037	33		
CCC/C(=N/O)c1cccc(CN2C(=O)N(Cc3cccc(/C(CCC)=N/O)c3)[C@H](Cc3ccccc3)[C@H](O)[C@@H](O)[C@H]2Cc2ccccc2)c1	3700	0.031	64		
O=C1N(Cc2cccc(-c3nc[nH]n3)c2)[C@H](Cc2ccccc2)[C@H](O)[C@@H](O)[C@@H](Cc2ccccc2)N1Cc1cccc(-c2nc[nH]n2)c1	53000	0.052	128		
O=C1N(Cc2cccc(/C(=N/O)C(F)(F)F)c2)[C@H](Cc2ccccc2)[C@H](O)[C@@H](O)[C@@H](Cc2ccccc2)N1Cc1cccc(/C(=N\O)C(F)(F)F)c1	14000	3.9	714		
O=Cc1cccc(CN2C(=O)N(Cc3cccc(C=O)c3)[C@H](Cc3ccccc3)[C@H](O)[C@@H](O)[C@H]2Cc2ccccc2)c1	19000	0.44	36	260	
O=C1N(Cc2cccc(CO)c2)[C@H](Cc2ccccc2)[C@H](O)[C@@H](O)[C@@H](Cc2ccccc2)N1Cc1cccc(-c2cc[nH]n2)c1	20000	0.16	234	110	
O=C1N(Cc2cccc(-c3nnn[nH]3)c2)[C@H](Cc2ccccc2)[C@H](O)[C@@H](O)[C@@H](Cc2ccccc2)N1Cc1cccc(-c2nnn[nH]2)c1	78000	6.6	> 70000		
CC/C(=N/O)c1cccc(CN2C(=O)N(Cc3cccc(/C(CC)=N/O)c3)[C@H](Cc3ccccc3)[C@H](O)[C@@H](O)[C@H]2Cc2ccccc2)c1	5000	0.031	7		
CC(C)(C)C(=O)c1cccc(CN2C(=O)N(Cc3cccc(C(=O)C(C)(C)C)c3)[C@H](Cc3ccccc3)[C@H](O)[C@@H](O)[C@H]2Cc2ccccc2)c1		3.6			
CCCC(=O)c1cccc(CN2C(=O)N(Cc3cccc(C(=O)CCC)c3)[C@H](Cc3ccccc3)[C@H](O)[C@@H](O)[C@H]2Cc2ccccc2)c1	> 77000	1.4	1440		
O=C1N(Cc2cccc(-c3cn[nH]c3)c2)[C@H](Cc2ccccc2)[C@H](O)[C@@H](O)[C@@H](Cc2ccccc2)N1Cc1cccc(-c2cn[nH]c2)c1	1400	0.62	32	75	
O=C(NCCN1CCOCC1)c1cccc(CN2C(=O)N(Cc3cccc(-c4cc[nH]n4)c3)[C@H](Cc3ccccc3)[C@H](O)[C@@H](O)[C@H]2Cc2ccccc2)c1	43000	0.052	128		
O=C1N(Cc2cccc(/C=N\O)c2)[C@H](Cc2ccccc2)[C@H](O)[C@@H](O)[C@@H](Cc2ccccc2)N1Cc1cccc(/C=N/O)c1	16000	0.01	5	300	
O=C1N(Cc2cccc(-c3cc[nH]n3)c2)[C@H](Cc2ccccc2)[C@H](O)[C@@H](O)[C@@H](Cc2ccccc2)N1Cc1cccc(-c2cc[nH]n2)c1	4200	0.027	20	68	
C/C(=N/O)c1cccc(CN2C(=O)N(Cc3cccc(/C(C)=N/O)c3)[C@H](Cc3ccccc3)[C@H](O)[C@@H](O)[C@H]2Cc2ccccc2)c1	81000	0.018	2	60	
O=C1N(Cc2cccc(-c3ncc[nH]3)c2)[C@H](Cc2ccccc2)[C@H](O)[C@@H](O)[C@@H](Cc2ccccc2)N1Cc1cccc(-c2ncc[nH]2)c1	78000	0.16	234		
O=C1N(Cc2cccc(-c3c[nH]nn3)c2)[C@H](Cc2ccccc2)[C@H](O)[C@@H](O)[C@@H](Cc2ccccc2)N1Cc1cccc(-c2c[nH]nn2)c1	47000	0.17	94		
Nc1cccc(CN2C(=O)N(Cc3cccc(-c4cc[nH]n4)c3)[C@H](Cc3ccccc3)[C@H](O)[C@@H](O)[C@H]2Cc2ccccc2)c1	6800	0.035	27		850
O=C1N(Cc2cccnc2)[C@H](Cc2ccccc2)[C@H](O)[C@@H](O)[C@@H](Cc2ccccc2)N1Cc1cccc(-c2cc[nH]n2)c1	6300	0.17	94		
O=C1N(Cc2ccc(O)cc2)[C@H](Cc2ccccc2)[C@H](O)[C@@H](O)[C@@H](Cc2ccccc2)N1Cc1cccc(-c2cc[nH]n2)c1	4800	0.021	30		
COC(=O)c1cccc(CN2C(=O)N(Cc3cccc(-c4cc[nH]n4)c3)[C@H](Cc3ccccc3)[C@H](O)[C@@H](O)[C@H]2Cc2ccccc2)c1	5700	0.14	32	320	
Nc1cccc(CN2C(=O)N(Cc3cccc(N)c3)[C@H](Cc3ccccc3)[C@H](O)[C@@H](O)[C@H]2Cc2ccccc2)c1 [MOZENAVIR]				2250	
